Source: ChEMBL document CHEMBL1132441, “Further studies on oxygenated tryptamines with LSD-like activity incorporating a chiral pyrrolidine moiety into the side chain” (J Med Chem, 1999)
Several values for one entry are separate records, joined by “and”; a condition that tells them apart may be missing. Equal values may be shown once.

How the values were obtained:
[1] = system: Rattus norvegicus; assay: Substitution tests were carried out for the compound in LSD- trained rats dosed with 0.02 mg/kg drug and the binding data was reported; assay type: functional
[2] = system: Rattus norvegicus; assay: Substitution tests were carried out for the compound in LSD- trained rats dosed with 0.046 uM/kg drug and the binding data was reported; assay type: functional
[3] = system: Rattus norvegicus; assay: Percentage of rats selecting the drug liver at dose of 0.1 mg/kg; assay type: functional
Summary of the method: (§1)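 Male Sprague–Dawley rats were trained in a two-lever FR50 food-reinforced task to discriminate LSD (0.08 mg/kg) or DOI (0.4 mg/kg) from saline. Test drugs were given i.p. in 0.9% saline 30 min before the session. The lever first pressed 50 times was scored as selected, and the result is the percentage of rats selecting the drug lever.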

[4] = system: Rattus norvegicus; assay: Percentage of rats selecting the drug liver at dose of 0.2 mg/kg; assay type: functional; summary of the method: as §1
[5] = system: Rattus norvegicus; assay: Percentage of rats selecting the drug liver at dose of 0.4 mg/kg; assay type: functional; summary of the method: as §1
[6] = biological target: 5-hydroxytryptamine receptor 2A (Rattus norvegicus) (UniProt P14842); assay: Compound was tested for binding affinity at 5-hydroxytryptamine 2A receptor sites in rat cortical homogenate using [125I]-2,5-Dimethoxy -4-iodoamphetamine (DOI).
Summary of the method: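 Rat frontal cortex membranes were washed in 50 mM Tris-HCl pH 7.4 and preincubated at 37 °C in buffer with EDTA, pargyline, CaCl2 and ascorbate. They were incubated with [125I]DOI and test drug for 15 min at 37 °C, then filtered, and the filters were gamma-counted. Cinanserin (10 µM) defined nonspecific binding. Values come from at least three experiments, each in triplicate.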

[7] = biological target: 5-hydroxytryptamine receptor 2A (Rattus norvegicus, UniProt P14842); assay: Compound was tested for binding affinity using [3H]MDL-100,907 at 5-hydroxytryptamine 2A receptor sites in rat cortical homogenate.
Summary of the method: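 Membranes (200-400 µg protein) from rat frontal cortex homogenate were incubated with 0.2 nM [3H]MDL100907 and competing drug for 15 min at 37 °C. The buffer was Tris-HCl pH 7.4 with EDTA, pargyline, CaCl2 and ascorbate. Bound and free ligand were separated by GF/C filtration and read by scintillation counting. Nonspecific binding was taken with 10 µM cinanserin. […] values come from at least three experiments, each in triplicate.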

[8] = system: Rattus norvegicus; assay: Percentage of rats selecting the drug liver at dose of 0.68 mg/kg; assay type: functional; summary of the method: as §1
[9] = system: Rattus norvegicus; assay: Percentage of rats selecting the drug liver at dose of 1.36 mg/kg; assay type: functional; summary of the method: as §1
[10] = system: Rattus norvegicus; assay: Substitution tests were carried out for the compound in DOI- trained rats dosed with 0.12 mg/kg drug and the binding data was reported; assay type: functional
[11] = system: Rattus norvegicus; assay: Substitution tests were carried out for the compound in DOI- trained rats dosed with 0.50 uM/kg drug and the binding data was reported; assay type: functional
Summary of the method: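 Rats trained on DOI (0.4 mg/kg i.p.) versus saline under an FR50 two-lever food schedule received the test drug i.p. in saline 30 min before testing. Quantal scoring used the lever first reaching 50 presses to give %SDL. ED50 and 95% CI were obtained by the Litchfield–Wilcoxon log-probit method when a dose reached ≥80% SDL.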

[12] = system: Rattus norvegicus; assay: Substitution tests were carried out for the compound in LSD- trained rats dosed with 0.06 mg/kg drug and the binding data was reported; assay type: functional
[13] = system: Rattus norvegicus; assay: Substitution tests were carried out for the compound in LSD- trained rats dosed with 0.25 uM/kg drug and the binding data was reported; assay type: functional
Summary of the method: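 Rats trained on LSD (0.08 mg/kg i.p.) versus saline under an FR50 two-lever food schedule received the test drug i.p. in 0.9% saline 30 min before the session. The lever first given 50 presses was scored as selected, giving %SDL. ED50 (95% CI) came from Litchfield–Wilcoxon log-probit analysis, and none was calculated where ≥50% of rats were disrupted.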

[14] = system: Rattus norvegicus; assay: Percentage of rats selecting the drug liver at dose of 0.16 mg/kg; assay type: functional
Summary of the method: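 Male Sprague–Dawley rats (200-220 g) were trained in a two-lever FR 50 food-reinforced task to discriminate LSD (0.08 mg/kg) or DOI (0.4 mg/kg) from saline. Drugs were given i.p. in 0.9% saline 30 min before the session. Scoring was quantal: the lever first reaching 50 presses counted as selected, and %SDL is the percentage of rats choosing the drug lever.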

[15] = system: Rattus norvegicus; assay: Percentage of rats selecting the drug liver at dose of 0.33 mg/kg; assay type: functional; summary of the method: as §1
[16] = system: Rattus norvegicus; assay: Percentage of rats selecting the drug liver at dose of 0.65 mg/kg; assay type: functional; summary of the method: as §1
[17] = system: Rattus norvegicus; assay: Percentage of rats selecting the drug liver at dose of 0.08 mg/kg; assay type: functional; summary of the method: as §1
[18] = system: Rattus norvegicus; assay: Percentage of rats selecting the drug liver at dose of 0.03 mg/kg; assay type: functional; summary of the method: as §1
[19] = system: Rattus norvegicus; assay: Percentage of rats selecting the drug liver at dose of 0.06 mg/kg; assay type: functional; summary of the method: as §1
[20] = system: Rattus norvegicus; assay: Percentage of rats selecting the drug liver at dose of 0.12 mg/kg; assay type: functional; summary of the method: as §1
[21] = system: Rattus norvegicus; assay: Percentage of rats selecting the drug liver at dose of 0.23 mg/kg; assay type: functional; summary of the method: as §1
[22] = system: Rattus norvegicus; assay: Percentage of rats selecting the drug liver at dose of 0.01 mg/kg; assay type: functional; summary of the method: as §1
[23] = system: Rattus norvegicus; assay: Percentage of rats selecting the drug liver at dose of 0.02 mg/kg; assay type: functional; summary of the method: as §1
[24] = system: Rattus norvegicus; assay: Percentage of rats selecting the drug liver at dose of 0.04 mg/kg; assay type: functional; summary of the method: as §1

5-hydroxytryptamine receptor 2A, sequence (P14842 whole entry): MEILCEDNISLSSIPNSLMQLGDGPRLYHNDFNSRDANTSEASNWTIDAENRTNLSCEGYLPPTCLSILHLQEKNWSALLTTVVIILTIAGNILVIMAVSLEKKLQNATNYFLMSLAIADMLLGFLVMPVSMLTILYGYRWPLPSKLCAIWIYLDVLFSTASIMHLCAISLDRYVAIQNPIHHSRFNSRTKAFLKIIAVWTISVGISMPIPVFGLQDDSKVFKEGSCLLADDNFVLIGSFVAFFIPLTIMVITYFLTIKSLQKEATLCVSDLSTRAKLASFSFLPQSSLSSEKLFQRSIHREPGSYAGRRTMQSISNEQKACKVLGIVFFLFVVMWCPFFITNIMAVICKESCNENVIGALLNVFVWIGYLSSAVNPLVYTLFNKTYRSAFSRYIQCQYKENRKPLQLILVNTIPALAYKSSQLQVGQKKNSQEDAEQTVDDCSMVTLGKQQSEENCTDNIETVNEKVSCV
5-hydroxytryptamine receptor 2A (Rattus norvegicus), sequence (P14842 whole entry): as above

Question: COc1cc(CC(C)N)c(OC)cc1I (stereo not given) was tested. Which ED50 [1] did it give?
Answer: Its ED50 is 0.12 µmol/kg.

Question: What about the ED50 [2] of the same compound?
Answer: Its ED50 is 0.28 µmol/kg.

Question: And the SDL [3]?
Answer: The SDL was 56%.

Question: What about the SDL [4] of the same compound?
Answer: The SDL was 89%.

Question: What about the SDL [5] of the same compound?
Answer: Its SDL is 100%.

Question: For CN1CCC[C@H]1Cc1c[nH]c2cc(O)ccc12, which K0.5 [6] is on record?
Answer: The K0.5 was 290 nM.

Question: And the Ki [7]?
Answer: Its Ki is 4.7 µM.

Question: What does the source list for COc1ccc2[nH]cc(C3CCN(C)C3)c2c1 (stereo not given)?
Answer: K0.5 [6]: 150 nM; Ki [7]: 1.3 µM; SDL [8]: 33% and 14%; SDL [9]: 50%

Question: With COc1ccc2[nH]cc(CCN(C)C)c2c1 [MEBUFOTENIN] as the compound, how does the K0.5 [6] read?
Answer: The K0.5 was 21 nM.

Question: And the Ki [7]?
Answer: Its Ki is 1.6 µM.

Question: What does the source list for COc1ccc2[nH]cc(C[C@H]3CCCN3C)c2c1?
Answer: K0.5 [6]: 9.5 nM; Ki [7]: 0.4 µM; ED50 [10]: 0.11 µmol/kg; ED50 [11]: 0.32 µmol/kg; ED50 [12]: 0.14 µmol/kg; ED50 [13]: 0.44 µmol/kg; SDL [14]: 63%; SDL [15]: 82% and 88%; SDL [16]: 100%; SDL ([17]; 0.08 mg/kg): 20% and 43%

Question: Which results are given for CN(C)CCc1c[nH]c2cccc(O)c12 [PSILOCIN]?
Answer: K0.5 [6]: 6 nM; Ki [7]: 0.39 µM

Question: What does the source list for CN1CCC[C@@H]1Cc1c[nH]c2cc(O)ccc12?
Answer: K0.5 [6]: 13 nM; Ki [7]: 0.21 µM; ED50 [10]: 0.11 µmol/kg; ED50 [11]: 0.47 µmol/kg; ED50 [12]: 0.06 µmol/kg; ED50 [13]: 0.25 µmol/kg; SDL [18]: 30%; SDL [19]: 40% and 14%; SDL [20]: 64% and 43%; SDL [21]: 100%

Question: Which results are given for CCN(CC)C(=O)[C@@H]1C=C2c3cccc4[nH]cc(c34)C[C@H]2N(C)C1 [LYSERGIDE]?
Answer: ED50 [1]: 0.012 µmol/kg; ED50 [2]: 0.026 µmol/kg; SDL [22]: 46%; SDL [23]: 78%; SDL [24]: 81%; SDL [17]: 100%

Question: With COc1ccc2[nH]cc(C[C@@H]3CCCN3C)c2c1 as the compound, how does the K0.5 [6] read?
Answer: Its K0.5 is 64 nM.

Question: And the Ki [7]?
Answer: The Ki was over 9.4 µM.

Question: Which K0.5 [6] does the source give for CN1CCC(c2c[nH]c3cccc(O)c23)C1 (stereo not given) here?
Answer: The K0.5 was 82 nM.

Question: What about the Ki [7] of the same compound?
Answer: The Ki was 0.44 µM.
